High-throughput results: PubChem, Broad Institute
In the library only some 5.9% were active in any assay of this set; here they are far more common.
Pf Dd2 growth = P. falciparum Dd2 growth inhibitors, primary screen, SYBR Green fluorescence, single dose replicates | activity change, % at 10 µM | 94,000 tested, 2.3% active | 72 h; active compounds read low | AID 1159554, 2015; in the data active = activity change below about -80%; inconclusive = no clear call, values can overlap the other calls
T cruzi growth-1 = T. cruzi intracellular proliferation inhibitors, primary screen, cell-based, beta-gal Tulahuen parasites, NIH3T3 host, luminescence; inhibition, % at 8.34 µM; 77,000 tested, 5.9% active; AID 624255, 2012; T. cruzi beta-gal in NIH3T3, GalScreen luminescence, 90 h;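 active = mean inhibition above about 93%, with at least 55% of replicates each passing it, limit read from the data, passing the limit was not always enough; inconclusive = only one of those two conditions holds; inactive = neither condition holds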
IDH1 R132H inh = inhibitors of IDH1 R132H reductase, primary screen, biochemical, plate reader, single point | diaphorase/resazurin fluorescence, 60 min | AID 624101, 2012 | 70,000 tested, 0.18% active | Isocitrate dehydrogenase [NADP] cytoplasmic (Homo sapiens), O75874 | inhibition, % at 10 µM; in the data active = inhibition above about 34%; inconclusive = no clear call, values can overlap the other calls; inactive = below about 11%
Target sequence (O75874 whole entry R132H): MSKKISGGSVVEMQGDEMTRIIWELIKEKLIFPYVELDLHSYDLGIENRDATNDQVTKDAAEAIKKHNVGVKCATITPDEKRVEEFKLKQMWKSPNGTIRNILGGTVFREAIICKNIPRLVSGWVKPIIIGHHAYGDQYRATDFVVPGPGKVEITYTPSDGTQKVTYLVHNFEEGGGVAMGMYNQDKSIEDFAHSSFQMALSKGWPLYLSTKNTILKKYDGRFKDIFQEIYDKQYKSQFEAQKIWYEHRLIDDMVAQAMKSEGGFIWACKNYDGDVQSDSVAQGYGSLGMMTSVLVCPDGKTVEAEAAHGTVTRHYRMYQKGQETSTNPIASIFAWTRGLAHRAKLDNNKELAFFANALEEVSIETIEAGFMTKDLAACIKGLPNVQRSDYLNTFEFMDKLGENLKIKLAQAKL
GASC1 inh = inhibitors of GASC-1 (KDM4C) histone demethylase, primary screen, biochemical, single concentration HTS. 96,000 tested, 0.15% active. AID 720574, 2013. Lysine-specific demethylase 4C (Homo sapiens), Q9H3R0. GST-KDM4C 2-372, H3K9me3 peptide, LANCE TR-FRET. inhibition, % at 12.5 µM;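 active = mean replicate inhibition above about 25%, with at least 55% of replicates also reaching it, limit read from the data, passing the limit was not always enough; inconclusive = only one of those two conditions met; inactive = neither condition met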
Target sequence (Q9H3R0 2-372 limits assumed): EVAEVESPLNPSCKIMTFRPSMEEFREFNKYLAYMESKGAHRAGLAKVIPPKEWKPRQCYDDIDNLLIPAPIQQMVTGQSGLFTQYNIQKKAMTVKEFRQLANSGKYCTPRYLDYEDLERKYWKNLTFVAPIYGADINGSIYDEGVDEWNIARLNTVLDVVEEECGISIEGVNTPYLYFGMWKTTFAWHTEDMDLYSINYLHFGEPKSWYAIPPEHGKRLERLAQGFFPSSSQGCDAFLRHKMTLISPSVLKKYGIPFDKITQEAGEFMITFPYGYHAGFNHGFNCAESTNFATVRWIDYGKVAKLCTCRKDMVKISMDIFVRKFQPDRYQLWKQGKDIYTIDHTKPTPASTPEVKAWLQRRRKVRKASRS
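Material: GST-tagged GASC-1 (JMJD2C) catalytic fragment, aa 2-372. Input: enzyme final amount 10 nM. Medium: HEPES buffer, pH 7.5, plus ascorbate. Reagent: H3K9me3 peptide substrate, Fe(II), 2-oxoglutarate. Doses: single dose. Times: reaction 30 min RT, detection step 1 h RT. Measured by: LANCE TR-FRET. Evaluation: Fall in 671/618 emission ratio as inhibition.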
T cruzi growth-2 = T. cruzi intracellular proliferation inhibitors, confirmation, cell-based, NIH3T3 host, beta-gal parasite, luminescence, cherry-pick | shares compounds with T cruzi growth-1 | T. cruzi beta-gal in NIH3T3, GalScreen luminescence, 90 h | inhibition, % at 8.35 µM | 5,600 tested, 72% active | AID 651739, 2012;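 active = mean replicate inhibition above about 95% and at least 55% of replicates individually reaching it, limit read from the data; inconclusive = only one of the two criteria is met; inactive = neither criterion is met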
T cruzi growth-3 = inhibitors of intracellular T. cruzi replication, confirmation, NIH3T3 host cells, beta-gal parasites, cherry-pick, set 2 | shares compounds with T cruzi growth-1 | 5,600 tested, 21% active | T. cruzi beta-gal in NIH3T3, GalScreen luminescence, 90 h | inhibition, % at 2.09 µM;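 active = mean inhibition above about 95%, with at least 55% of replicates also reaching it, limit read from the data; inconclusive = meets just one of the two conditions; inactive = meets neither condition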
3T3 cytotox = cytotoxicity in mouse NIH/3T3 fibroblasts, confirmation, cytotoxicity control for T. cruzi proliferation inhibitor project, cell-based, cherry-pick, single point; NIH/3T3 viability, CellTiter-Glo ATP luminescence, 90 h; cytotoxicity (signal decrease), % at 8.35 µM; 5,600 tested, 14% active; shares compounds with T cruzi growth-1;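 active = mean signal decrease across replicates above about 35% based on untreated-well scatter, with enough replicates individually passing, limit read from the data; inconclusive = no rule stated though some were filed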
NIH3T3 tox 2 = NIH/3T3 fibroblast cytotoxicity, confirmation, cytotoxicity control, cell-based, cherry-pick, single point, set 2; shares compounds with T cruzi growth-1; NIH/3T3 viability, CellTiter-Glo ATP luminescence, 90 h; inhibition, % at 24.9 µM; 5,600 tested, 56% active; AID 651744, 2012;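 active = mean loss of cell viability signal at or above a set limit, and enough replicates individually reaching it; inconclusive = meets only the mean limit or only the replicate share; inactive = meets neither condition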
Numbers stand for hits; - = inactive; ? = inconclusive; . = not tested or not shown.

SMILES | Pf Dd2 growth | T cruzi growth-1 | IDH1 R132H inh | GASC1 inh | T cruzi growth-2 | T cruzi growth-3 | 3T3 cytotox | NIH3T3 tox 2
CC[C@H](C)C(=O)O[C@H]1CCC=C2C=C[C@H](C)C(CCC3C[C@@H](O)CC(=O)O3)[C@H]21 (stereo not given in full) | . | . | - | . | . | . | . | .
COc1ccc(-c2ccccc2[C@H]2[C@@H](CO)N(C(=O)C3CCCCC3)[C@H]2C#N)cc1 | - | . | . | - | . | . | . | .
Cc1ccc(OCC(=O)Nc2ccccc2C#N)cc1C | . | . | - | . | . | . | . | .
CCCc1cn(CC[C@@H]2CC[C@H](NS(=O)(=O)c3ccc(-c4ccccc4)cc3)[C@@H](CO)O2)nn1 | - | - | - | - | . | . | . | .
Cc1ccc(S(=O)(=O)N(C)C[C@H]2Oc3c(cccc3N(C)C)C(=O)N([C@H](C)CO)C[C@H]2C)cc1 | - | - | - | - | . | . | . | .
Cc1noc(C)c1S(=O)(=O)N(C)C[C@@H]1OCCCC[C@H](C)Oc2ccc(NC(=O)Nc3ccc(C(F)(F)F)cc3)cc2C(=O)N([C@H](C)CO)C[C@H]1C | - | - | - | - | . | . | . | .
O=C(Nc1cccc(F)c1)N1CCCCN2[C@H](CO)[C@@H](c3ccc(C#Cc4ccccc4)cc3)[C@@H]2C1 | - | - | . | - | . | . | . | .
O=C(c1ccncc1)N1CCCCN2[C@H](C1)[C@@H](c1ccc(C#Cc3ccccn3)cc1)[C@@H]2CO | - | 108 | . | - | 105 | - | - | -
O=C(Nc1ccccc1F)N1CCCCN2[C@H](C1)[C@H](c1ccc(-c3cccnc3)cc1)[C@@H]2CO | - | 104.3 | . | - | ? | - | - | -
Cc1cccc(S(=O)(=O)N2CCCCN3[C@H](CO)[C@H](c4ccc(-c5ccncc5)cc4)[C@H]3C2)c1 | - | 110 | . | - | 107 | - | - | 37
O=C(Cc1ccncc1)N1CC[C@@H]2[C@H]1c1cc(-c3cccc(F)c3)ccc1N[C@@H]2CO | - | 118 | . | - | 107 | - | - | -
C[C@@H]1CCCCO[C@@H](CN(C)C(=O)C2CCCCC2)[C@@H](C)CN([C@H](C)CO)C(=O)c2cc(NS(=O)(=O)c3ccc(Cl)cc3)ccc2O1 | - | - | . | - | . | . | . | .
C[C@H]1CN([C@@H](C)CO)C(=O)c2cc(NS(=O)(=O)c3ccccc3)ccc2O[C@@H]1CN(C)Cc1ccc(C(F)(F)F)cc1 | - | 104 | - | - | - | - | - | 39
C[C@@H]1CCCCO[C@@H](CN(C)CC2CCCCC2)[C@@H](C)CN([C@H](C)CO)C(=O)c2cc(NC(=O)Nc3ccccc3)ccc2O1 | - | 103 | - | - | 105 | 97 | - | 57
COc1ccccc1NC(=O)Nc1ccc2c(c1)OC[C@@H](C)N(Cc1ccccc1Cl)C[C@@H](C)[C@H](OC)CN(C)C2=O | -97 | 127 | - | - | 104 | 112 | - | -
C[C@H](CO)N1C[C@H](C)[C@@H](CN(C)S(=O)(=O)c2ccccc2)Oc2cc(-c3cccc(F)c3)ccc2S1(=O)=O | - | 115 | - | - | 101 | - | - | 29
NS(=O)(=O)c1ccc(NC(=O)CN2CCN(C(=O)c3ccccc3)CC2)cc1 | . | . | - | . | . | . | . | .
Cc1noc(C)c1S(=O)(=O)N(C)C[C@H]1OCCCC[C@@H](C)Oc2ccc(NC(=O)Nc3ccc(C(F)(F)F)cc3)cc2C(=O)N([C@@H](C)CO)C[C@@H]1C | -94 | 99 | - | - | 106 | 116 | - | 35
Cc1c(Br)c([N+](=O)[O-])nn1CC(=O)Nc1ccc(F)cc1 | . | . | - | . | . | . | . | .
CN1C(=O)c2cc(NC(=O)c3ccc(Cl)cc3)ccc2OC[C@@H]2O[C@H](CC(=O)NCc3cccc(F)c3)CC[C@@H]21 | - | 101 | . | - | - | - | 43 | 34
Cc1noc(C)c1S(=O)(=O)Nc1ccc2c(c1)C(=O)N([C@H](C)CO)C[C@@H](C)[C@H](CN(C)S(=O)(=O)c1ccc(Cl)cc1)OCCCC[C@@H](C)O2 | ? | 103.6 | . | - | 106.8 | - | - | -
O=S(=O)(c1cccs1)N1CCCCN2[C@H](CO)[C@H](c3ccc(Br)cc3)[C@@H]2C1 | - | 114 | . | - | 100 | - | - | 30
COc1ccccc1C#Cc1ccc([C@@H]2[C@@H](C#N)N(C(=O)C3CC3)[C@@H]2CO)cc1 | - | - | . | - | . | . | . | .
N#C[C@H]1[C@@H](c2ccc(C#CC3(O)CCCC3)cc2)[C@H](CO)N1C(=O)C1CCC1 | - | 99 | . | - | 104 | - | - | 69
C=C(C(=O)O)C1C(OC(=O)/C(=C/CO)CO)CC(C)(O)C2CC(OC(C)=O)C(C)=CC12 (stereo not given) | . | . | - | . | . | . | . | .
SMILES | Pf Dd2 growth | T cruzi growth-1 | IDH1 R132H inh | GASC1 inh | T cruzi growth-2 | T cruzi growth-3 | 3T3 cytotox | NIH3T3 tox 2
Cc1ccc(NC(=O)C(C)Sc2n[nH]c(C)n2)cc1 (stereo not given) | . | . | - | . | . | . | . | .
COC(=O)[C@@H]1[C@@H](CO)[C@@H]2Cn3c(ccc(-c4ccc(F)cc4)c3=O)[C@@H]2N1C(=O)C1CCC1 | . | 114 | . | - | - | - | - | -
C[C@@H]1CCCCO[C@H](CN(C)C(=O)Nc2cccc3ccccc23)[C@H](C)CN([C@@H](C)CO)C(=O)c2cc(NC(=O)Nc3ccc(C(F)(F)F)cc3)ccc2O1 | - | 108.6 | - | - | 111.2 | 112.8 | - | -
COc1cccc(S(=O)(=O)N[C@H]2CC[C@H](CCn3cc(-c4ccccc4OC)nn3)O[C@@H]2CO)c1 | - | ? | - | - | - | - | - | -
CCC(C)C(NC(=O)C(C)(C)NC(=O)C(C)(CC)NC(=O)C(N)Cc1c[nH]c2ccccc12)C(=O)NC(=O)CCC(NC(C)=O)C(=O)O (stereo not given) | . | . | - | . | . | . | . | .
COc1cccc(-c2ccc3c(c2)O[C@H](CN(C)Cc2cncnc2)[C@H](C)CN([C@@H](C)CO)S3(=O)=O)c1 | - | 97 | - | - | ? | - | - | 64
O=C(Nc1ccc(F)cc1)N1CCCCN2[C@H](C1)[C@H](c1ccc(C#CC3CC3)cc1)[C@@H]2CO | - | 121.8 | . | - | 99.5 | - | - | -
COc1cccc(NC(=O)N(C)C[C@@H]2Oc3cc(C#Cc4ccncc4)ccc3S(=O)(=O)N([C@@H](C)CO)C[C@H]2C)c1 | - | - | - | - | . | . | . | .
CS(=O)(=O)N1CCCCN2[C@H](CO)[C@H](c3ccc(C#Cc4ccccn4)cc3)[C@@H]2C1 | - | 113 | . | - | - | - | - | -
C[C@H]1CN([C@@H](C)CO)S(=O)(=O)c2ccc(-c3cccc(F)c3)cc2O[C@@H]1CN(C)S(=O)(=O)c1ccccc1 | - | 120 | - | - | 96 | - | 37 | 41
O=C(C[C@H]1CC[C@@H]2[C@H](COC[C@@H](O)CN2C(=O)Nc2ccc(Cl)c(Cl)c2)O1)NCc1ccc(Cl)c(Cl)c1 | - | 98 | . | - | - | 102 | - | 106
